Assay results taken from ChEMBL document CHEMBL3822438, “Chlorin p6-Based Water-Soluble Amino Acid Derivatives as Potent Photosensitizers for Photodynamic Therapy” (J Med Chem, 2016).
The source made the active and inactive calls. The rule behind the calls is not given here.

Experiments:
B16-F10 [1] = test: Antitumor activity against B16F10 cells implanted in C57BL/6 mouse assessed as tumor growth inhibition at 2 mg/kg, iv administered for 2 hrs followed by irradiation with laser at 150 J/cm'2 for 10 mins; assay type: functional, organism-based
How it was run: (§1)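 B16-F10 cells (2×10^4) inoculated subcutaneously into the right thigh of male C57BL/6 mice aged 6-8 weeks. Mice with tumours 6-8 mm in diameter were used, 5 per group. Irradiation at 678 nm diode laser, 250 mW/cm² for 10 min, 2 h after i.v. dosing. Tumour volume measured by caliper as (W²×L)/2. Survival recorded daily and analysed by Kaplan-Meier with log-rank test.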

B16-F10 [2] = test: Antitumor activity against B16F10 cells implanted in C57BL/6 mouse assessed as survival time at 2 mg/kg, iv administered for 2 hrs followed by irradiation with laser at 150 J/cm'2 for 10 mins (reference value: 13 days); assay type: functional, organism-based; how it was run: as §1
A-375 [3] = test: Phototoxicity in human A375 cells assessed as cell viability after 24 hrs followed by irradiation with diode laser at 10 J/cm'2 measured after 24 hrs by cell counting kit-8 based spectrophotometric analysis; assay type: functional
How it was run: (§2)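 Phototoxicity by CCK-8. Cells loaded with a range of compound concentrations for 24 h at 37 °C, irradiated with a 678 nm diode laser at 10 J/cm², then incubated a further 24 h. Viability read as absorbance at 450 nm after 1.5 h with CCK-8.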

A-375 [4] = test: Dark toxicity in human A375 cells assessed as reduction in cell surviving fraction at 50 to 300 uM after 48 hrs by cell counting kit-8 based spectrophotometric analysis; details: a-375, 48 h
How it was run: (§3)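 Survival fraction measured in the dark by CCK-8 after 48 h exposure at 37 °C to 300 µM or 50 µM. Cells were in 10% FBS medium (A375 in DMEM, B16-F10 in RPMI 1640). Viability read as absorbance at 450 nm after 1.5 h with CCK-8.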

[5] = Dark toxicity in mouse B16F10 cells assessed as cell viability after 48 hrs by cell counting kit-8 based spectrophotometric analysis; design: species or system B16-F10; details: for IC50 at 48 h: mouse, B16F10 cells
How it was run: (§4)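 CCK-8 dark toxicity. 5×10^3 cells seeded in 10% FBS medium (A375 in DMEM, B16-F10 in RPMI 1640). Exposed to graded compound concentrations for 48 h at 37 °C, kept in the dark. Fresh medium and CCK-8 added for 1.5 h, then absorbance read at 450 nm to give IC50. Ratio is dark IC50 over IC50 under light.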

[6] = Dark toxicity in mouse B16F10 cells assessed as reduction in cell surviving fraction at 50 to 300 uM after 48 hrs by cell counting kit-8 based spectrophotometric analysis; details: b16-f10, 48 h; how it was run: as §3
A-375 [7] = test: Phototoxicity in human A375 cells assessed as reduction in cell surviving fraction by irradiation with diode laser at 10 J/cm'2 after 24 hrs by cell counting kit-8 based spectrophotometric analysis; assay type: functional
How it was run: (§5)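 Survival fraction after PDT. Cells held 24 h at 2 µM or 0.2 µM, irradiated at 678 nm with 10 J/cm², then cultured another 24 h. Viability measured by CCK-8 at 450 nm.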

B16-F10 [8] = test: Phototoxicity in mouse B16F10 cells assessed as reduction in cell surviving fraction by irradiation with diode laser at 10 J/cm'2 after 24 hrs by cell counting kit-8 based spectrophotometric analysis; assay type: functional; how it was run: as §5
[9] = Phototoxicity in mouse B16F10 cells assessed as cell viability after 24 hrs followed by irradiation with diode laser at 10 J/cm'2 measured after 24 hrs by cell counting kit-8 based spectrophotometric analysis; assay type: functional, B16-F10; how it was run: as §2
[10] = Ratio of IC50 for dark toxicity to IC50 for phototoxicity in human A375 cells; assay type: cell-based, A-375; details: for selectivity ratio: A375 cells, read-out: Ratio IC50; how it was run: as §4
[11] = (§6) Dark toxicity in human A375 cells assessed as cell viability after 48 hrs by cell counting kit-8 based spectrophotometric analysis; design: species or system A-375; details: human, A375 cells; how it was run: as §4
[12] = Ratio of IC50 for dark toxicity to IC50 for phototoxicity in mouse B16F10 cells by cell counting kit-8 based spectrophotometric analysis; design: species or system B16-F10; details: for selectivity ratio: B16F10 cells, read-out: Ratio IC50; how it was run: as §4
[13] = Phototoxicity in mouse B16F10 cells assessed as cell viability after 24 hrs followed by irradiation with diode laser at 10 J/cm'2 measured after 24 hrs by MTT assay; assay type: functional, cell-based, B16-F10; details: b16-f10
How it was run: (§7)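 B16-F10 cells in RPMI 1640 with 10% FBS. Dark arm: compound for 48 h. Light arm: compound for 24 h, then 678 nm diode laser at 10 J/cm², then a further 24 h. Read-out by MTT for 4 h, formazan dissolved in DMSO, absorbance at 490 nm. Ratio is dark IC50 over light IC50.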

[14] = Dark toxicity in mouse B16F10 cells assessed as cell viability after 48 hrs by MTT assay; assay type: cell-based, B16-F10; details: b16-f10; how it was run: as §7
[15] = Ratio of IC50 for dark toxicity to IC50 for phototoxicity in mouse B16F10 cells by MTT assay; assay type: cell-based, B16-F10; details: b16-f10; how it was run: as §7
A-375 [16] = test: as §6; details: a-375; how it was run: as §4
[17] = Homo sapiens, A-375, light or radiation study, 24 h
[18] = Mus musculus, B16-F10, light or radiation study, 24 h

## VERTEPORFIN [listing 1 of 2 here]
B16-F10 [1]
  TGI: Active
B16-F10 [2]
  MST: 18 days

## C=Cc1c(C)c2cc3nc(c(C(=O)OC)c4[nH]c(cc5nc(cc1[nH]2)C(C)=C5CC)c(C)c4C(=O)OC)[C@@H](CCC(=O)N[C@@H](CCC(=O)O)C(=O)O)[C@@H]3C
A-375 [3]; [17]
  IC50: 1.54 µM
A-375 [4]
  Activity: Non-toxic
[5]
  IC50 at 48 h: 284 µM
[6]
  Activity: Non-toxic
A-375 [7]
  Activity: Dose-dependent effect
B16-F10 [8]
  Activity: Dose-dependent effect
[9]; [18]
  IC50: 1.22 µM
[10]
  selectivity ratio: > 195
[11]
  IC50 at 48 h: > 300 µM
[12]
  selectivity ratio: 233

## VERTEPORFIN [listing 2 of 2 here]
A-375 [3]; a-375
  IC50: 2.06 µM
[5]; b16-f10
  IC50: 24.9 µM
[13]
  IC50: 1.07 µM
[9]; b16-f10
  IC50: 1.2 µM
[10]; a-375
  Ratio IC50: 17.64
[14]
  IC50: 25 µM
[15]
  Ratio IC50: 23.39
A-375 [16]
  IC50: 36.3 µM
[12]; b16-f10
  Ratio IC50: 20.77

## CCC1=C(C)c2cc3[nH]c(cc4nc(c(C(=O)OC)c5[nH]c(cc1n2)c(C)c5C(=O)OC)C(CCC(=O)N[C@@H](CCC(=O)O)C(=O)O)=C4C)[C@@]1(C)C3=CC=C(C(=O)OC)[C@H]1C(=O)OC
A-375 [3]; [17]
  IC50: 7.1 µM
[5]
  IC50 at 48 h: 224 µM
[9]; [18]
  IC50: 4.06 µM
[10]
  selectivity ratio: 40.3
[11]
  IC50 at 48 h: 286 µM
[12]
  selectivity ratio: 55.3
